The text below walks through data of ChEMBL document CHEMBL1124875, “Brain targeting of anti-HIV nucleosides: synthesis and in vitro and in vivo studies of dihydropyridine derivatives of 3'-azido-2',3'-dideoxyuridine and 3'-azido-3'-deoxythymidine” (J Med Chem, 1990).

Data set [1] can be described thus: Half life in Human serum. The class given is ADME, organism-based. In outline:
(§1)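 Prodrug added from DMSO standard to an initial 50 or 10 µg/mL in one of four media at 37 °C with shaking: fresh human serum, fresh mouse serum, mouse brain homogenate (1:1 g/mL in physiological phosphate buffer), or phosphate buffer pH 7.4. Sampled 0–10 h. Dihydropyridine, quaternary salt and parent drug were measured by ion-pair HPLC at 260 nm. k is the terminal-phase ln(concentration)–time regression slope, with the associated half-life.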

Data set [2] can be described thus: Half life in phosphate buffer at pH 7.4. The class given is ADME. In outline: as §1
For a further data set, the species on record is Homo sapiens. Description: In vitro degradation rate constant in Human serum. The class given is ADME. In a few lines: as §1
A short description of data set [3]: In vitro anti-HIV activity was determined in peripheral blood mononuclear cells. The data set is classed as functional, Homo sapiens.
For data set [4], the species on record is Mus musculus. Description: In vitro degradation rate constant Mouse brain hom. The class given is ADME. In outline:
as §1

The nature of data set [5]: Half life in Mouse serum. The data set is classed as ADME, organism-based. In a few lines:
as §1

Data set [6] in a line: in vivo. The settings on record: serum.
The species entered for data set [7] is Mus musculus. Description: In vitro degradation rate constant in Mouse serum. The data set is classed as ADME. In a few lines:
as §1

Data set [8] in a line: In vitro degradation rate constant in phosphate buffer at pH 7.4. The data set is classed as ADME. In outline:
as §1

A short description of data set [9]: Half life in Mouse brain hom. The settings on record: brain homogenate. The data set is classed as ADME, organism-based. In outline:
as §1

The conditions of data set [10]: serum.
Data set [11] is described as follows: (§2) Half life of the compound. The data set is classed as ADME.
Data set [12] can be described thus: Relative brain exposure of the compound.
Data set [13] is described as follows: in vivo. The settings on record: brain.
Data set [14] is described as follows: as §2. The class given is functional.

Broadly, the half-life is the time needed for the level to fall by half in the phase considered. As usually defined, the EC50 is the midpoint of the concentration-response curve. What is called AUC is the area under the concentration-time curve, a measure of exposure. A higher AUC goes with high exposure. Consider `CN1C=CCC(C(=O)OC[C@H]2O[C@@H](n3ccc(=O)[nH]c3=O)C[C@@H]2N=[N+]=[N-])=C1`, for which the half-life in [1] was 4.33 h; in data set [2], 2.13 h; in data set [5], 0.56 h; in data set [9], 0.17 h. Besides, the Rate constant in the data set listed under Homo sapiens amounted to 0.16 h⁻¹; in the data set listed under Mus musculus [4], 4.15 h⁻¹; in the data set filed under Mus musculus [7] it was 1.24 h⁻¹; in data set [8], 0.33 h⁻¹. Further, in data set [3], the response was half-maximal at 1000 nM (EC50). Moreover, the AUC in the data set “in vivo [6]” stood at 4430 ng·h/mL.

In the case of `[N-]=[N+]=N[C@H]1C[C@H](n2ccc(=O)[nH]c2=O)O[C@@H]1CO` (stereo in doubt; form 1) [NAVURIDINE], the AUC worked out at 11430 ng·h/mL. This compound had an AUC in data set [10] of 25790 ng·h/mL. For the same compound, in data set [11], the T1/2 was determined as 4.34 h. For the same compound, in [12], the Rel brain exposure stood at 5.47.

For the compound `[N-]=[N+]=N[C@H]1C[C@H](n2ccc(=O)[nH]c2=O)O[C@@H]1CO` (stereo in doubt; form 2) [NAVURIDINE], the AUC came out at 2090 ng·h/mL. The compound further displayed a T1/2 in [11] of 0.84 h. Further, the EC50 in [3] (Homo sapiens) is 200 nM. Also, in “in vivo [6]”, the AUC is 25800 ng·h/mL.

In the case of `Cc1cn([C@H]2C[C@H](N=[N+]=[N-])[C@@H](COC(=O)C3=CN(C)C=CC3)O2)c(=O)[nH]c1=O`, the half-life in data set [1] is 7.7 h; in [2], 3.23 h; in data set [5], 1.4 h; in [9], 0.18 h. Further, the Rate constant in the data set filed under Homo sapiens turned out to be 0.09 h⁻¹; in the data set filed under Mus musculus [4], 3.89 h⁻¹; in the data set filed under Mus musculus [7], 0.49 h⁻¹; in data set [8], 0.21 h⁻¹. In addition, the EC50 in data set [3] (Homo sapiens) came out at 1.6 nM. This compound had an AUC in the data set “in vivo [6]” of 1270 ng·h/mL.

For `Cc1cn([C@H]2C[C@H](N=[N+]=[N-])[C@@H](COC(=O)c3ccc[n+](C)c3)O2)c(=O)[nH]c1=O.[I-]`, the AUC in the data set “in vivo [13]” turned out to be 1290 ng·h/mL; in the data set “in vivo [6]” it was 600 ng·h/mL. The half-life was 34.6 h in [1], 1.25 h in data set [2], 1.08 h in data set [5] and 1.69 h in [9]. For the same compound, the Rate constant in the data set filed under Homo sapiens was determined as 0.02 h⁻¹; in the data set filed under Mus musculus [4], 0.41 h⁻¹; in the data set listed under Mus musculus [7] it was 0.64 h⁻¹; in data set [8], 0.55 h⁻¹.

For the compound `C[n+]1cccc(C(=O)OC[C@H]2O[C@@H](n3ccc(=O)[nH]c3=O)C[C@@H]2N=[N+]=[N-])c1.[I-]`, the AUC in the data set “in vivo [13]” stood at 3910 ng·h/mL; in “in vivo [6]” it was 1210 ng·h/mL. Further, the half-life in [1] was 4.95 h; in data set [2], 0.87 h; in [5], 0.51 h; in data set [9] it was 0.65 h. For the same compound, the Rate constant in the data set filed under Homo sapiens amounted to 0.14 h⁻¹; in the data set listed under Mus musculus [4] it was 1.07 h⁻¹; in the data set filed under Mus musculus [7], 1.36 h⁻¹; in data set [8] it was 0.8 h⁻¹.

For the compound `Cc1cn([C@H]2C[C@H](N=[N+]=[N-])[C@@H](CO)O2)c(=O)[nH]c1=O` [ZIDOVUDINE], the AUC amounted to 25380 ng·h/mL in data set [10] and 26600 ng·h/mL in “in vivo [6]”. In data set [11], this compound showed a half-life of 0.54 h. Further, the EC50 in data set [3] (Homo sapiens) amounted to 2 nM. The compound further had a T1/2 in [14] of 15.8 h.
